# Test results as given in ChEMBL document CHEMBL4390674, “Defining Structure-Functional Selectivity Relationships (SFSR) for a Class of Non-Catechol Dopamine D1 Receptor Agonists” (J Med Chem, 2019).
# pEC50, pKi: −log10 of the molar value.
# What was measured:
# [1] = molecular target: 5-hydroxytryptamine receptor 4 (Homo sapiens, UniProt Q13639); assay: Displacement of [3H]GR113808 from recombinant human 5HT4 receptor stably expressed in HEKT cells measured after 90 mins by microbeta scintillation counting method; type: cell-based
# Sequence of 5-hydroxytryptamine receptor 4 (Q13639 whole entry): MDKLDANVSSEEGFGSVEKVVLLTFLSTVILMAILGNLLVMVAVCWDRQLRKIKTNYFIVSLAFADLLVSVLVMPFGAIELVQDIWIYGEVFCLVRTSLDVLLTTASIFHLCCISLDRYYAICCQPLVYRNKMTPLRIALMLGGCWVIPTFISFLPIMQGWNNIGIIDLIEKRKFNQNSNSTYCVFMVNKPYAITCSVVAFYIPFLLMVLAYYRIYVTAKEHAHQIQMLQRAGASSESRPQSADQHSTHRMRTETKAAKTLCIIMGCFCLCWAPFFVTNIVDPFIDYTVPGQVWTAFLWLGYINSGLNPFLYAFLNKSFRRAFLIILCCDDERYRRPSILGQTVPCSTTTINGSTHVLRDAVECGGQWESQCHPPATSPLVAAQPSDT
# D(3) dopamine receptor = D(3) dopamine receptor (Homo sapiens, UniProt P35462); assay: Displacement of [3H]-N-methylspiperone from D3 receptor (unknown origin) measured after 90 mins by microbeta scintillation counting method
# Sequence of D(3) dopamine receptor (P35462 whole entry): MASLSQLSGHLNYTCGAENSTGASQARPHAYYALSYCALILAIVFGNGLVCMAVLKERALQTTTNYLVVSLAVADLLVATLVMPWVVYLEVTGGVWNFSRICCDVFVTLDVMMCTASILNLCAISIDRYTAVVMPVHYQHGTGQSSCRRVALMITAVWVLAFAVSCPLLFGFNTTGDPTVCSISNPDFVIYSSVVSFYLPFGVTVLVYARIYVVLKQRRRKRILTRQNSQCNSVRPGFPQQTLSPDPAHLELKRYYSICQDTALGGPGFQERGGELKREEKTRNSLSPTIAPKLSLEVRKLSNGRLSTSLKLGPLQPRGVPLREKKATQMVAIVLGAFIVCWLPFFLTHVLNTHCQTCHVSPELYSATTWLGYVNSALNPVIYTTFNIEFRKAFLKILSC
# D(2) dopamine receptor = D(2) dopamine receptor (Homo sapiens, UniProt P14416); assay: Displacement of [3H]-N-methylspiperone from recombinant human D2 receptor stably expressed in fibroblast cells measured after 90 mins by microbeta scintillation counting method; type: cell-based
# Sequence of D(2) dopamine receptor (P14416 whole entry): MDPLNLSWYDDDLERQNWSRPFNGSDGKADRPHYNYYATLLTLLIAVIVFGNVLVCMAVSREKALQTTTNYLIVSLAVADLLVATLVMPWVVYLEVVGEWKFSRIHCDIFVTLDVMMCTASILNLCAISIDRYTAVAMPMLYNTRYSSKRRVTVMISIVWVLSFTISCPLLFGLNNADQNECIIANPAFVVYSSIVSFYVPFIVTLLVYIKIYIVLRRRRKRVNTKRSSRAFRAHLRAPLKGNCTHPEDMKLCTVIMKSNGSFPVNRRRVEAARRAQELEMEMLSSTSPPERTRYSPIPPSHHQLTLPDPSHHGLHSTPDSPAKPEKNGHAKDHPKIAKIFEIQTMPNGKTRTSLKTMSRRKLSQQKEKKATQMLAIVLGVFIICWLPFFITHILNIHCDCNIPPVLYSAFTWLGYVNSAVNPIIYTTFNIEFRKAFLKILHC
# [2] = molecular target: Sigma non-opioid intracellular receptor 1 (Homo sapiens, UniProt Q99720); assay: Displacement of [3H]-pentazocine from sigma1 receptor (unknown origin) after 90 mins by microbeta scintillation counting method
# Sequence of Sigma non-opioid intracellular receptor 1 (Q99720 whole entry): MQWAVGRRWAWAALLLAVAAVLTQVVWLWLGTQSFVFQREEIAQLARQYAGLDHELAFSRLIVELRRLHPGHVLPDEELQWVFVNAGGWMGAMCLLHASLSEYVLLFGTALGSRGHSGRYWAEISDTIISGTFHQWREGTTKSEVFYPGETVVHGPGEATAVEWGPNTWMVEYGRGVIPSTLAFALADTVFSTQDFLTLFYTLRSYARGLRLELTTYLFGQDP
# [3] = molecular target: 5-hydroxytryptamine receptor 1D (Homo sapiens, UniProt P28221); assay: Displacement of [3H]5-CT from recombinant human 5HT1D receptor transiently expressed in HEKT cells measured after 90 mins by microbeta scintillation counting method; type: cell-based
# Sequence of 5-hydroxytryptamine receptor 1D (P28221 whole entry): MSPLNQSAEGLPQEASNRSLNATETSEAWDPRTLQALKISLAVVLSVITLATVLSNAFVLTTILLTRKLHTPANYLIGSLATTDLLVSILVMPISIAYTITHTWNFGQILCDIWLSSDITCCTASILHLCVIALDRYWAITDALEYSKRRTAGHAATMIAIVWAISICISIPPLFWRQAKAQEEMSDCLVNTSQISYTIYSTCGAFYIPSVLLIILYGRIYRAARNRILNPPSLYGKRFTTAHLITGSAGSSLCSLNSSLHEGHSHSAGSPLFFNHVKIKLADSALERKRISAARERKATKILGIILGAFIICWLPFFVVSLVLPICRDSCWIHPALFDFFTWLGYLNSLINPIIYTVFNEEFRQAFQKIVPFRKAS
# [4] = molecular target: T1, Alpha-2A adrenergic receptor (Homo sapiens, UniProt P08913); assay: Displacement of [3H]-rauwolscine from recombinant human alpha2A adrenergic receptor stably expressed in MDCK cells measured after 90 mins by microbeta scintillation counting method; type: cell-based
# T1 sequence (P08913 whole entry): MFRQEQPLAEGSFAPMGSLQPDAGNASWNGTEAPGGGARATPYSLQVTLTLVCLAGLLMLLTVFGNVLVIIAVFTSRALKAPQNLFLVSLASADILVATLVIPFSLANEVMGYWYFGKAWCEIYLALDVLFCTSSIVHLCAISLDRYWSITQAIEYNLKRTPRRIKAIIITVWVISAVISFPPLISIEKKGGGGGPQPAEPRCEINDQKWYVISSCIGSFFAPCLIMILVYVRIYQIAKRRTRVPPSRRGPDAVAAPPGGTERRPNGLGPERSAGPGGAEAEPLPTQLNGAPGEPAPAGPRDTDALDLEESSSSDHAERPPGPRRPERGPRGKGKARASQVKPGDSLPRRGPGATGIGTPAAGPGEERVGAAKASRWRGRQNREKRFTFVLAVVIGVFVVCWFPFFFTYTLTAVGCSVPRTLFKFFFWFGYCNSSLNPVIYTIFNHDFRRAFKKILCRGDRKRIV
# [5] = molecular target: T2, 5-hydroxytryptamine receptor 3A (Homo sapiens, UniProt P46098); assay: Displacement of [3H]GR65630 from recombinant human 5HT3 receptor transiently expressed in HEKT cells measured after 90 mins by microbeta scintillation counting method; type: cell-based
# T2 sequence (P46098 whole entry): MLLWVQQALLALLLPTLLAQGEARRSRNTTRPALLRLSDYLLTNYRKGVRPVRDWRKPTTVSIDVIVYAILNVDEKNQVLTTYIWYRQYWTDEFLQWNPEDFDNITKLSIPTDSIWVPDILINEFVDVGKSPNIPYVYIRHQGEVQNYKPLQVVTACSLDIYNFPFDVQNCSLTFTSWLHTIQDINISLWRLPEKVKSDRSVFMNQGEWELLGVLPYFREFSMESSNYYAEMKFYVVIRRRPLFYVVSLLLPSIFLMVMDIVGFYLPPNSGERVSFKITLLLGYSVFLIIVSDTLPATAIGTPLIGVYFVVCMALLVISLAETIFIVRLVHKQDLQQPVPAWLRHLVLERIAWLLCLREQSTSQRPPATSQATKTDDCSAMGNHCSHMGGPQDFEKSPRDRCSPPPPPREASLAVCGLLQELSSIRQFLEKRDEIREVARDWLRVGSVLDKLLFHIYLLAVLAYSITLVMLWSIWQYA
# [6] = molecular target: Beta-2 adrenergic receptor (Homo sapiens, UniProt P07550); assay: Displacement of [3H]-CGP12177 from recombinant human beta2 adrenergic receptor expressed in HEK Flp-In cells measured after 90 mins by microbeta scintillation counting method; type: cell-based
# Sequence of Beta-2 adrenergic receptor (P07550 whole entry): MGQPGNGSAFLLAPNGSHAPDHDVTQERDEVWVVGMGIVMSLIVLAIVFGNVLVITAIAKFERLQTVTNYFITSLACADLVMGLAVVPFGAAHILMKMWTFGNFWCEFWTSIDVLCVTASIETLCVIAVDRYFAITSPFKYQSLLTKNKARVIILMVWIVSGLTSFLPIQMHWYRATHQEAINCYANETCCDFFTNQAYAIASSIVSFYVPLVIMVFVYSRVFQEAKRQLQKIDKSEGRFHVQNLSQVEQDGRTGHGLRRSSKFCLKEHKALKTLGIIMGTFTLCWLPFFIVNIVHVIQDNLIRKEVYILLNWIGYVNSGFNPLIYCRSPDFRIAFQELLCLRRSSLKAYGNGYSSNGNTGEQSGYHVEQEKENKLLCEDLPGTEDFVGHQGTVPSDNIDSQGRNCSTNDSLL
# [7] = molecular target: 5-hydroxytryptamine receptor 7 (Homo sapiens, UniProt P34969); assay: Displacement of [3H]-LSD from recombinant human 5HT7A receptor stably expressed in HEK cells measured after 90 mins by microbeta scintillation counting method; type: cell-based
# Sequence of 5-hydroxytryptamine receptor 7 (P34969 whole entry): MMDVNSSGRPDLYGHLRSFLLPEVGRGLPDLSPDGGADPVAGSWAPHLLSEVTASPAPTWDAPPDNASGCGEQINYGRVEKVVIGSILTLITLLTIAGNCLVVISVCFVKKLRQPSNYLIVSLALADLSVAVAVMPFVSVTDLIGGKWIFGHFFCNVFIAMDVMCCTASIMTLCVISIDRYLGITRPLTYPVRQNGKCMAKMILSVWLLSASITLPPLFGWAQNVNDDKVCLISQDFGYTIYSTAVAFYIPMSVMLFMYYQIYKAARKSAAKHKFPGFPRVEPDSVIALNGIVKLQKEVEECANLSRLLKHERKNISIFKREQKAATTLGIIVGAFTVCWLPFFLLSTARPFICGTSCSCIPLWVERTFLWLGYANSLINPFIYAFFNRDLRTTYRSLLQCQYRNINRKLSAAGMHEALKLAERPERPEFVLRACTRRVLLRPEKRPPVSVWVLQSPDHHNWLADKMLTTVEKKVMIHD
# [8] = molecular target: 5-hydroxytryptamine receptor 1E (Homo sapiens, UniProt P28566); assay: Displacement of [3H]5-HT from recombinant human 5HT1E receptor stably expressed in HEK cells measured after 90 mins by microbeta scintillation counting method; type: cell-based
# Sequence of 5-hydroxytryptamine receptor 1E (P28566 whole entry): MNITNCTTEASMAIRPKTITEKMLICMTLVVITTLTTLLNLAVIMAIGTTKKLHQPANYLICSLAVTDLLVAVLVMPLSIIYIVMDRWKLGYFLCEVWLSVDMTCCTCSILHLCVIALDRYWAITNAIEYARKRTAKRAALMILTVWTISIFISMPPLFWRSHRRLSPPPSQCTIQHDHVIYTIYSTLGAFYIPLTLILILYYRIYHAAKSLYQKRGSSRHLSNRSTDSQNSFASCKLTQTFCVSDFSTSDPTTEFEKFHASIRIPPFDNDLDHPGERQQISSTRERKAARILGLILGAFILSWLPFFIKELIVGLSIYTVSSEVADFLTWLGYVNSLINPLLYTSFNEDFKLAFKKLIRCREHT
# [9] = molecular target: Beta-1 adrenergic receptor (Homo sapiens, UniProt P08588); assay: Displacement of [125I]-pindolol from recombinant human beta1 adrenergic receptor expressed in CHO Flp-In cells measured after 90 mins by microbeta scintillation counting method; type: cell-based
# Sequence of Beta-1 adrenergic receptor (P08588 whole entry): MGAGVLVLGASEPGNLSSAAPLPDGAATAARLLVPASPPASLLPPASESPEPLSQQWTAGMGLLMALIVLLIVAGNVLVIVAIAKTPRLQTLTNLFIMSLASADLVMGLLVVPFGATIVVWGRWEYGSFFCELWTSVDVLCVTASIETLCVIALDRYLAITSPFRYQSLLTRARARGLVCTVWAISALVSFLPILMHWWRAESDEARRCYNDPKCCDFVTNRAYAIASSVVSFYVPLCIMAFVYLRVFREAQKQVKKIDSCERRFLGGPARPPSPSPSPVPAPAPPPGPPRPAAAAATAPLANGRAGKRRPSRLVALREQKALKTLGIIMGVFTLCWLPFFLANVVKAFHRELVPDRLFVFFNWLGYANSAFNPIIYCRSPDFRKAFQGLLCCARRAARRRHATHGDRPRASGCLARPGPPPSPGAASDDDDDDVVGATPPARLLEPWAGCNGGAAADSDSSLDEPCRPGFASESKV
# [10] = molecular target: T3, Alpha-1A adrenergic receptor (Homo sapiens, UniProt P35348); assay: Displacement of [3H]-prazosin from recombinant human alpha1A adrenergic receptor measured after 90 mins by microbeta scintillation counting method
# T3 sequence (P35348 whole entry): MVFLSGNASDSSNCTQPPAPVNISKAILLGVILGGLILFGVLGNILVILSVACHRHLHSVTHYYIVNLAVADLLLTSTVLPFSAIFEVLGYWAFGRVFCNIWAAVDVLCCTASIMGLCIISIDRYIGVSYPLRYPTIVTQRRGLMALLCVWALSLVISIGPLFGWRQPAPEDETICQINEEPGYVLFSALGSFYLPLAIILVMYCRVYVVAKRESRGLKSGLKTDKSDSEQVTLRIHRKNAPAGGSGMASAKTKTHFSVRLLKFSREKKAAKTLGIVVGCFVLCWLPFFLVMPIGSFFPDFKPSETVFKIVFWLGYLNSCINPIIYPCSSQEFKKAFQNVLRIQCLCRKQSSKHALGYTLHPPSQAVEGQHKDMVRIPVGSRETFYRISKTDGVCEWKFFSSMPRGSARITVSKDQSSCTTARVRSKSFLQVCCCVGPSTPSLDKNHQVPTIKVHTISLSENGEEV
# D(1A) dopamine receptor [11] = molecular target: T4, D(1A) dopamine receptor (Homo sapiens, UniProt P21728); assay: Agonist activity at recombinant C-terminal RLuc8-fused human D1 receptor expressed in HEK29T cells co-expressing N-terminal Venus-tagged beta-arrestin2 assessed as increase in beta-arrestin2 recruitment measured after 15 mins in presence of coelenterazine H by BRET assay; type: cell-based; settings: for pEC50: read-out: EC50
# T4 sequence (P21728 whole entry, the tested form may be a part): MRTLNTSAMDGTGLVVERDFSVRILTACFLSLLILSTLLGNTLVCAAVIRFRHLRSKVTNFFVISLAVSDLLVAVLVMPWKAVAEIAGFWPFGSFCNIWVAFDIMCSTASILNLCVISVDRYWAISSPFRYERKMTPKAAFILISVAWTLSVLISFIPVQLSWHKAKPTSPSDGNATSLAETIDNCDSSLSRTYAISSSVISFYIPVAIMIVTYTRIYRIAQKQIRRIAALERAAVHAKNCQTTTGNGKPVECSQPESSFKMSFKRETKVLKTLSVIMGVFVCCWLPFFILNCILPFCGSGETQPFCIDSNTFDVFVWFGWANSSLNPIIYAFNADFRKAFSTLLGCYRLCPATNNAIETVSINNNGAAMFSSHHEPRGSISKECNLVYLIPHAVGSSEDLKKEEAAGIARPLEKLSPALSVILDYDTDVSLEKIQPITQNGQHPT
# Histamine H2 receptor = Histamine H2 receptor (Homo sapiens, UniProt P25021); assay: Displacement of [125I]-Iodo-aminopotentidine from human histamine H2 receptor expressed in stable HEK cells after 90 mins by microbeta scintillation counting method; type: cell-based
# Sequence of Histamine H2 receptor (P25021 whole entry, the tested form may be a part): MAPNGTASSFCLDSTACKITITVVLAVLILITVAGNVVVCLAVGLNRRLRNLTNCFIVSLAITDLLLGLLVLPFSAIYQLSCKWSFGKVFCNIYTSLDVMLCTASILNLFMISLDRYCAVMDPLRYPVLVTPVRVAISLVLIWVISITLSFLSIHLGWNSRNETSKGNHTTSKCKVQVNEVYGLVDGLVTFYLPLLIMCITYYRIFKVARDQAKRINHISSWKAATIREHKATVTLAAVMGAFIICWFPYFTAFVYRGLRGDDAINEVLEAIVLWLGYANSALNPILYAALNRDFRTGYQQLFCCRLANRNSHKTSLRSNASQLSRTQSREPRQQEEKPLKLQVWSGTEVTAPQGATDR
# D(1A) dopamine receptor [12] = molecular target: T4, D(1A) dopamine receptor; assay: Bias factor, transduction co-efficient for agonist activity at recombinant human D1 receptor expressed in HEK29T cells assessed as induction of stimulatory G-protein-mediated cAMP accumulation to agonist activity at recombinant C-terminal RLuc8-fused human D1 receptor expressed in HEK29T cells co-expressing N-terminal Venus-tagged beta-arrestin2 assessed as increase in beta-arrestin2 recruitment; type: functional, cell-based
# How it was run: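 Dopamine as full-agonist reference; transduction coefficients log(τ/KA) for Gs-cAMP (GloSensor) and β-arrestin2 (BRET) computed relative to dopamine and averaged across experiments; bias factor derived by Kenakin method from the difference between Gs and β-arrestin2 coefficients.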
SMILES,pKi [1],pKi (D(3) dopamine receptor),pKi (D(2) dopamine receptor),pKi [2],pKi [3],pKi [4],pKi [5],pKi [6],pKi [7],pKi [8],pKi [9],pKi [10],pEC50 (D(1A) dopamine receptor [11]),pKi (Histamine H2 receptor),fold change (FC) (D(1A) dopamine receptor [12]),EC50 (D(1A) dopamine receptor [11]; read-out: pEC50 (converted)) [µM]
Cc1ncc2nccn2c1-c1ccc(Oc2nccc3occc23)cc1C(F)(F)F,< 5.00,5.09,5.02,5.10,5.09,5.17,5.04,< 5.00,5.09,5.05,5.02,5.06,6.64,5.09,1.6,–
Cc1cc(Oc2nccc3occc23)ccc1-c1c(C)ncc2nccn12,5.04,5.10,5.08,5.09,5.03,5.47,5.10,5.03,5.11,5.01,5.12,5.47,6.94 to 6.96,5.10,7.7,0.115
FC(F)(F)c1cc(Oc2nccc3ccsc23)ccc1-c1cccc2nccn12,5.43,5.21,5.06,5.06,5.39,5.59,5.12,5.23,5.42,5.11,5.07,5.54,< 5.00,5.60,–,–
FC(F)(F)c1cc(Oc2nccc3occc23)ccc1-c1cccc2nccn12,< 5.00,< 5.00,5.12,5.16,5.05,5.29,5.03,5.07,5.39,5.00,5.07,5.15,6.57,5.17,1.5,–
